Measured values as given in ChEMBL document CHEMBL1146538, “Antioxidative glycosides from the leaves of Ligustrum robustum” (J Nat Prod, 2003).
pIC50: −log10 of the molar value. The source made the active and inactive calls. The calls are words filed in the database; no cut-off is given here.

tested on: not listed separately; experiment: (§1) Antioxidant activity assessed as inhibition of AAPH-induced hemolysis in rat RBC after 3 hrs; assay type: functional, cell-based; details: erythrocyte
Method in brief: (§2)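 Rat blood drawn from abdominal aorta; RBC separated by centrifugation (2500 rpm, 10 min), washed three times with five volumes PBS pH 7.4. 2 mL RBC suspension mixed with 2 mL PBS containing varying glycoside amounts, then 1 mL of 400 mM AAPH in PBS; shaken at 37 °C for 3 h. Diluted with 8 mL PBS, centrifuged, supernatant A540 read; % inhibition versus control.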

**Q.** With C[C@@H]1O[C@@H](O[C@@H]2[C@@H](O)[C@H](OCCc3ccc(O)c(O)c3)O[C@H](CO)[C@H]2OC(=O)/C=C/c2ccc(O)c(O)c2)[C@H](O)[C@H](O)[C@H]1O [ACETOSIDE] as the compound, how does the pIC50 read?
**A.** 4.55

**Q.** With O=c1cc(-c2ccc(O)cc2)oc2cc(O[C@@H]3O[C@H](CO)[C@@H](O)[C@H](O)[C@H]3O)cc(O)c12 [APIGETRIN] as the compound, how does the pIC50 read?
**A.** 4.05

**Q.** With C[C@@H]1O[C@@H](O[C@@H]2[C@@H](O)[C@@H](O)[C@H](O[C@@H]3[C@@H](O)[C@H](OCCc4ccc(O)c(O)c4)O[C@H](CO)[C@H]3OC(=O)/C=C/c3ccc(O)c(O)c3)O[C@H]2C)[C@H](O)[C@H](O)[C@H]1O [LIGUPURPUROSIDE A] as the compound, how does the pIC50 read?
**A.** 4.58

**Q.** With C[C@@H]1O[C@@H](O[C@@H]2[C@@H](O)[C@@H](O)[C@H](O[C@@H]3[C@@H](O)[C@H](OCCc4ccc(O)cc4)O[C@H](CO)[C@H]3OC(=O)/C=C/c3ccc(O)cc3)O[C@H]2C)[C@H](O)[C@H](O)[C@H]1O [LIGUPURPUROSIDE B] as the compound, how does the pIC50 read?
**A.** 4.09

**Q.** With C/C(=C\CO[C@@H]1O[C@H](CO)[C@@H](OC(=O)/C=C/c2ccc(O)cc2)[C@H](O[C@@H]2O[C@@H](C)[C@H](O)[C@@H](O)[C@H]2O)[C@H]1O)C/C=C\C(C)(C)O [LIGUROBUSTOSIDE I] as the compound, how does the pIC50 read?
**A.** 3.47

**Q.** With C[C@@H]1O[C@@H](O[C@@H]2[C@@H](O)[C@@H](O)[C@H](O[C@@H]3[C@@H](O)[C@H](OCCc4ccc(O)cc4)O[C@H](CO)[C@H]3O)O[C@H]2C)[C@H](O)[C@H](O)[C@H]1O [LIGUROBUSTOSIDE M] as the compound, how does the pIC50 read?
**A.** 3.87

**Q.** With C[C@@H]1O[C@@H](O[C@@H]2[C@@H](O)[C@@H](O)[C@H](O[C@@H]3[C@@H](O)[C@H](OCCc4ccc(O)cc4)O[C@H](CO)[C@H]3OC(=O)/C=C/c3ccc(O)c(O)c3)O[C@H]2C)[C@H](O)[C@H](O)[C@H]1O [LIGUROBUSTOSIDE N] as the compound, how does the pIC50 read?
**A.** 4.66

**Q.** With C[C@@H]1O[C@@H](O[C@@H]2[C@@H](O)[C@H](OCCc3ccc(O)cc3)O[C@H](COC(=O)/C=C/c3ccc(O)cc3)[C@H]2O)[C@H](O)[C@H](O)[C@H]1O [OSMANTHUSIDE B6] as the compound, how does the pIC50 read?
**A.** 4.04

**Q.** With C[C@@H]1O[C@@H](O[C@@H]2[C@@H](O)[C@H](OCCc3ccc(O)cc3)O[C@H](CO)[C@H]2OC(=O)/C=C/c2ccc(O)cc2)[C@H](O)[C@H](O)[C@H]1O [OSMANTHUSIDE B] as the compound, how does the pIC50 read?
**A.** 3.80

**Q.** With C[C@@H]1O[C@@H](O[C@H]2[C@H](Oc3cc(O)c4c(=O)cc(-c5ccc(O)cc5)oc4c3)O[C@H](CO)[C@@H](O)[C@@H]2O)[C@H](O)[C@H](O)[C@H]1O [RHOIFOLIN] as the compound, how does the pIC50 read?
**A.** 4.02

**Q.** With Cc1c(C)c2c(c(C)c1O)CCC(C)(C(=O)O)O2 (centres undefined) [TROLOX] as the compound, how does the pIC50 read?
**A.** 4.00

tested on: Erythrocyte; experiment: as §1; assay type: functional, cell-based; details: not given; method in brief: as §2

**Q.** For C=C(C)C(=O)CC/C(C)=C/CO[C@@H]1O[C@H](CO)[C@@H](OC(=O)/C=C/c2ccc(O)cc2)[C@H](O[C@@H]2O[C@@H](C)[C@H](O)[C@@H](O)[C@H]2O)[C@H]1O, which Activity is on record?
**A.** inactive

**Q.** For CC(C)=CCC/C(C)=C/CO[C@@H]1O[C@H](CO)[C@@H](OC(=O)/C=C/c2ccc(O)cc2)[C@H](O[C@@H]2O[C@@H](C)[C@H](O)[C@@H](O)[C@H]2O)[C@H]1O, which Activity is on record?
**A.** inactive

**Q.** For CC(C)=CCC/C(C)=C/CO[C@@H]1O[C@H](COC(=O)/C=C/c2ccc(O)cc2)[C@@H](O)[C@H](O[C@@H]2O[C@@H](C)[C@H](O)[C@@H](O)[C@H]2O)[C@H]1O, which Activity is on record?
**A.** inactive
